Results from ChEMBL document CHEMBL3352121, “Modulation of Activity Profiles for Largazole-Based HDAC Inhibitors through Alteration of Prodrug Properties” (ACS Med Chem Lett, 2014).

Legend:
Histone deacetylase 5 [1] = target: T1, Histone deacetylase 5 (Homo sapiens, UniProt Q9UQL6); experiment: Inhibition of HDAC5 (unknown origin) incubated for 30 mins in presence of BSA and DTT by fluorescence assay
Outline: (§1)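 Purified HDAC isoforms were tested up to a maximum of 1 μM. IC50 values are averages of duplicate experiments. Disulfide compounds were pretreated with DTT to reduce the disulfide bond.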

Histone deacetylase 3 = Histone deacetylase 3 (Homo sapiens, UniProt O15379); experiment: Inhibition of HDAC3 (unknown origin) incubated for 30 mins in presence of BSA and DTT by fluorescence assay; outline: as §1
Sequence of Histone deacetylase 3 (O15379 whole entry): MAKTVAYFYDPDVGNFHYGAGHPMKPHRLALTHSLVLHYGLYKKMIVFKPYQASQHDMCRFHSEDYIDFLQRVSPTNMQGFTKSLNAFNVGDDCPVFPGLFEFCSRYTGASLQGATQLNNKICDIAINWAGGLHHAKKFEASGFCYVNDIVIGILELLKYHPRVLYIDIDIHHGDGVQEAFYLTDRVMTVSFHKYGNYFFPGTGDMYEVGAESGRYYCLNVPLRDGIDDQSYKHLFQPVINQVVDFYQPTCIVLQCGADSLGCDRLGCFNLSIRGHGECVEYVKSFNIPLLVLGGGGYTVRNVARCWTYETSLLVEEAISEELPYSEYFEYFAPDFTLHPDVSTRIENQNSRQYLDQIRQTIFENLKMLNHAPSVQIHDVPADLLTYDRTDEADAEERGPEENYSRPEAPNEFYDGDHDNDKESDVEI

Histone deacetylase 4 [2] = target: T2, Histone deacetylase 4 (Homo sapiens, UniProt P56524); experiment: Inhibition of HDAC4 (unknown origin) at 1 uM incubated for 30 mins in presence of BSA and DTT by fluorescence assay; outline: as §1
T2 sequence (P56524 whole entry): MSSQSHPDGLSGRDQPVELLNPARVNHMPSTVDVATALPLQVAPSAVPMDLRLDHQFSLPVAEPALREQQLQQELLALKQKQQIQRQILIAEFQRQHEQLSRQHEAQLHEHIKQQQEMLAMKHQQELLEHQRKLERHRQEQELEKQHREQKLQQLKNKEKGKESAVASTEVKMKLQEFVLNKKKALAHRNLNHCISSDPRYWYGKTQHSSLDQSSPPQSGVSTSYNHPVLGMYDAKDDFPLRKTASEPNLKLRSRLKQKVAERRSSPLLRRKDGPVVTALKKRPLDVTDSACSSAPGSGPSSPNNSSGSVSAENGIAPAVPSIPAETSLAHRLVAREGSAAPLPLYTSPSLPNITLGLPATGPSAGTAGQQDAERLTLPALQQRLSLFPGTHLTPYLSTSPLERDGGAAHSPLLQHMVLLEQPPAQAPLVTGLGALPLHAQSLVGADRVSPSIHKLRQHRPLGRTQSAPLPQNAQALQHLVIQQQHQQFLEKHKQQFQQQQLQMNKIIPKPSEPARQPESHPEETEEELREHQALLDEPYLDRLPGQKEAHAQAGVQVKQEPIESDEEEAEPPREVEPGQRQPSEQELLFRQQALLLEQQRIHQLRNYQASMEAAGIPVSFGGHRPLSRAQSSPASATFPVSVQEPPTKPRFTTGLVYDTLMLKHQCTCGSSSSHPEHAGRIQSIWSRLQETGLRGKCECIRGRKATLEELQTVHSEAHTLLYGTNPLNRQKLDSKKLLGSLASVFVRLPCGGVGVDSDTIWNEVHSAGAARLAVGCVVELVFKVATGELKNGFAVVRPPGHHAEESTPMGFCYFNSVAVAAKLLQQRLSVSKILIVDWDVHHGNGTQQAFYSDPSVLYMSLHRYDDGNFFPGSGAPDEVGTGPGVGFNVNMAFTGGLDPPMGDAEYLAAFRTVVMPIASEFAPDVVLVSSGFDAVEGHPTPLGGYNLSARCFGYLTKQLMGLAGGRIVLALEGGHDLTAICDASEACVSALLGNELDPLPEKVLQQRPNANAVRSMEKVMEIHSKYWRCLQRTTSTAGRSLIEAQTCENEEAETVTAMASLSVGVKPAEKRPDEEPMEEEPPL

Histone deacetylase 1 = Histone deacetylase 1 (Homo sapiens, UniProt Q13547); experiment: Inhibition of HDAC1 (unknown origin) incubated for 30 mins in presence of BSA and DTT by fluorescence assay
Sequence of Histone deacetylase 1 (Q13547 whole entry): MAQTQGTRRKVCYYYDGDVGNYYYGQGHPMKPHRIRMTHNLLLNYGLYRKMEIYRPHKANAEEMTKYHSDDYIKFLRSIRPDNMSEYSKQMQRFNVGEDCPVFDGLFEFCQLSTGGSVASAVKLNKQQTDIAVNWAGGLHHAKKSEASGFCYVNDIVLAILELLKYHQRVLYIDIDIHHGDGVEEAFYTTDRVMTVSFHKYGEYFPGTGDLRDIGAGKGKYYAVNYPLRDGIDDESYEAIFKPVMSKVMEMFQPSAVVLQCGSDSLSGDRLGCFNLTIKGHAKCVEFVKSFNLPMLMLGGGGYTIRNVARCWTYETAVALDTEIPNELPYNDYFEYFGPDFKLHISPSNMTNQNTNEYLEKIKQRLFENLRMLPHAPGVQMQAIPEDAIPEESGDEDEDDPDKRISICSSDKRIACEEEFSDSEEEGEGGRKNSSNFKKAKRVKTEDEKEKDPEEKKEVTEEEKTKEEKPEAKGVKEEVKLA

Histone deacetylase 4 [3] = target: T2, Histone deacetylase 4; experiment: Inhibition of HDAC4 (unknown origin) incubated for 30 mins in presence of BSA and DTT by fluorescence assay; outline: as §1
[4] = Antiproliferative activity against human HCT116 cells after 48 hrs in presence of DTT by MTT assay; type: functional, cell-based; conditions: HCT-116, 48 h
Outline: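 Disulfide compounds were pretreated with DTT to reduce the disulfide bond before testing.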

[5] = target: Histone deacetylase (Homo sapiens) (UniProt Q13547+O15379+Q9UBN7+Q92769+Q9UQL6+Q8WUI4+Q9BY41+Q96DB2+P56524+Q9UKV0+Q969S8); experiment: Inhibition of HDAC in human HCT116 cells assessed as increase in histone H3 (Lys9/14) hyperacetylation after 8 to 24 hrs by immunoblotting method; type: cell-based; conditions: HCT-116
Outline: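 HCT116 cells were treated across a dose range. Cellular HDAC inhibition was read as histone H3 (Lys9/14) hyperacetylation by immunoblot at 8 and 24 h post-treatment.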

Histone deacetylase 5 [6] = target: T1, Histone deacetylase 5; experiment: Inhibition of HDAC5 (unknown origin) at 1 uM incubated for 30 mins in presence of BSA and DTT by fluorescence assay; outline: as §1
[7] = target: T3, Protein deacetylase HDAC6 (Homo sapiens, UniProt Q9UBN7); experiment: Inhibition of HDAC6 (unknown origin) incubated for 30 mins in presence of BSA and DTT by fluorescence assay; outline: as §1
T3 sequence (Q9UBN7 whole entry): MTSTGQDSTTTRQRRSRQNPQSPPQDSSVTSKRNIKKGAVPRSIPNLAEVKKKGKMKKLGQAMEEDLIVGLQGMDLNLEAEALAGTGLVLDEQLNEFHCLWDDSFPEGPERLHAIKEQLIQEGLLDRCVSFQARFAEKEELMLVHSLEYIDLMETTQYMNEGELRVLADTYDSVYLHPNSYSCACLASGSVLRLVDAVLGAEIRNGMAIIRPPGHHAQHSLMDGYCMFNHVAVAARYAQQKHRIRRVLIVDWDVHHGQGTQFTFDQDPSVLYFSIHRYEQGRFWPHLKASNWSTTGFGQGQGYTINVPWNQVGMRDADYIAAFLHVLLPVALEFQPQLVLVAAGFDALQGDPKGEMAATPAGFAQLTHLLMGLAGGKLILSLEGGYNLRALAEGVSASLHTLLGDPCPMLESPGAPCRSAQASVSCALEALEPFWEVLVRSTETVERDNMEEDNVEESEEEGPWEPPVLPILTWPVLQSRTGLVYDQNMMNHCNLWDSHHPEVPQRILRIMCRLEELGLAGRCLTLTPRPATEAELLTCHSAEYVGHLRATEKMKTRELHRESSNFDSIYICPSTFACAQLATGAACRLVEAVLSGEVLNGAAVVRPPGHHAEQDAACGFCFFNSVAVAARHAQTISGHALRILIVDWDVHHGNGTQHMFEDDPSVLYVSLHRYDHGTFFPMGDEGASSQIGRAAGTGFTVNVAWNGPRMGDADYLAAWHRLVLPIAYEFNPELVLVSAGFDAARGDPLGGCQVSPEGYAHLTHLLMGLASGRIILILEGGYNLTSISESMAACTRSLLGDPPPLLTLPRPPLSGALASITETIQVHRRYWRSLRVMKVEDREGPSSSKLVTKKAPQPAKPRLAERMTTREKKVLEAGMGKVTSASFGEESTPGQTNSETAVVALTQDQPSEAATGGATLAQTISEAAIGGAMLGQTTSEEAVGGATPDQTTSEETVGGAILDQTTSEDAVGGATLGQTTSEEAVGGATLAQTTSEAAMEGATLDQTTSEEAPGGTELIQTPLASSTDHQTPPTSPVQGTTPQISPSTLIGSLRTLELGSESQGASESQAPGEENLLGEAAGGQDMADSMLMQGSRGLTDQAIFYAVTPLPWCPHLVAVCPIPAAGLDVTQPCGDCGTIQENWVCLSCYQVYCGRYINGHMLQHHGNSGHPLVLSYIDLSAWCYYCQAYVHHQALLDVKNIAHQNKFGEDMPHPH

Histone deacetylase 9 [8] = target: T4, Histone deacetylase 9 (Homo sapiens, UniProt Q9UKV0); experiment: Inhibition of HDAC9 (unknown origin) incubated for 30 mins in presence of BSA and DTT by fluorescence assay; outline: as §1
T4 sequence (Q9UKV0 whole entry): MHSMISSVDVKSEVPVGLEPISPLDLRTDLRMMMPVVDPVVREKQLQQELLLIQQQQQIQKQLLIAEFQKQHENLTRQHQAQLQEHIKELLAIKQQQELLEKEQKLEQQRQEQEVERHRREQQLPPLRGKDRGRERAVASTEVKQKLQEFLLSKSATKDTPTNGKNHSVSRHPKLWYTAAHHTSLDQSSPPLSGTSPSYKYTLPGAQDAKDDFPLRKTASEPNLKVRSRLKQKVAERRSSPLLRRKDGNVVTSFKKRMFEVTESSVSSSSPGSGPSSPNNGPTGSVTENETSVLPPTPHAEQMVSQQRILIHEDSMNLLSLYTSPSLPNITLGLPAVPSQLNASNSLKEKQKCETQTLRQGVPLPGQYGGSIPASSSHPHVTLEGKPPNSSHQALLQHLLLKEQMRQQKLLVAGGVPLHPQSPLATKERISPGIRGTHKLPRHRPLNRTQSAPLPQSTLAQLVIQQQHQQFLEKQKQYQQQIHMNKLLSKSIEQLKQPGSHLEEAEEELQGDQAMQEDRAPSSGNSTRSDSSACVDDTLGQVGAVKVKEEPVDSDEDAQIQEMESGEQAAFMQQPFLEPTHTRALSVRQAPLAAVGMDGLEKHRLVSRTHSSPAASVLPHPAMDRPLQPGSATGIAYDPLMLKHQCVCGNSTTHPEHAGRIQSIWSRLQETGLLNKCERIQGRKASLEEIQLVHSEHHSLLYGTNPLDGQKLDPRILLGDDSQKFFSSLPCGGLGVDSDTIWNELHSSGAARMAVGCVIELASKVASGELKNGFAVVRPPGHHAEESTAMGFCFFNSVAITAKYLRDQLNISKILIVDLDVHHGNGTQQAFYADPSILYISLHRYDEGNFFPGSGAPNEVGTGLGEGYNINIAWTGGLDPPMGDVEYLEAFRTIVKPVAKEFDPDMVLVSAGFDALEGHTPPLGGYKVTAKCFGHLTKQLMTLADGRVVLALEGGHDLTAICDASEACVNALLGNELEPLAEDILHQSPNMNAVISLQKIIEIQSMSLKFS

Histone deacetylase 2 = Histone deacetylase 2 (Homo sapiens, UniProt Q92769); experiment: Inhibition of HDAC2 (unknown origin) incubated for 30 mins in presence of BSA and DTT by fluorescence assay
Sequence of Histone deacetylase 2 (Q92769 whole entry): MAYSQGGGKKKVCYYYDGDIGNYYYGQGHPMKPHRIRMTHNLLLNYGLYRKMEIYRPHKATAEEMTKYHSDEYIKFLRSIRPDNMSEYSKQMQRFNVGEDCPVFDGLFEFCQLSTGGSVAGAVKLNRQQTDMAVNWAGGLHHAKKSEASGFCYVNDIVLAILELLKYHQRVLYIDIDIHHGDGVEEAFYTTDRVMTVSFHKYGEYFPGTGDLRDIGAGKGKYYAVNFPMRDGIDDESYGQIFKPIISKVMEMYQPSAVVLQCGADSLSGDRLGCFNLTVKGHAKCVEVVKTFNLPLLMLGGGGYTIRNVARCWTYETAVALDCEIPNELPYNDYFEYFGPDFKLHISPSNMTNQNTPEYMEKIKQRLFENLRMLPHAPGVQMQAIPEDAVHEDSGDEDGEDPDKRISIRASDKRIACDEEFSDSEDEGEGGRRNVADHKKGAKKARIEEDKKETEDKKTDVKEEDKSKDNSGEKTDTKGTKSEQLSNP

Histone deacetylase 9 [9] = target: T4, Histone deacetylase 9; experiment: Inhibition of HDAC9 (unknown origin) at 1 uM incubated for 30 mins in presence of BSA and DTT by fluorescence assay; outline: as §1
[10] = target: T5, Polyamine deacetylase HDAC10 (Homo sapiens, UniProt Q969S8); experiment: Inhibition of HDAC10 (unknown origin) incubated for 30 mins in presence of BSA and DTT by fluorescence assay; outline: as §1
T5 sequence (Q969S8 whole entry): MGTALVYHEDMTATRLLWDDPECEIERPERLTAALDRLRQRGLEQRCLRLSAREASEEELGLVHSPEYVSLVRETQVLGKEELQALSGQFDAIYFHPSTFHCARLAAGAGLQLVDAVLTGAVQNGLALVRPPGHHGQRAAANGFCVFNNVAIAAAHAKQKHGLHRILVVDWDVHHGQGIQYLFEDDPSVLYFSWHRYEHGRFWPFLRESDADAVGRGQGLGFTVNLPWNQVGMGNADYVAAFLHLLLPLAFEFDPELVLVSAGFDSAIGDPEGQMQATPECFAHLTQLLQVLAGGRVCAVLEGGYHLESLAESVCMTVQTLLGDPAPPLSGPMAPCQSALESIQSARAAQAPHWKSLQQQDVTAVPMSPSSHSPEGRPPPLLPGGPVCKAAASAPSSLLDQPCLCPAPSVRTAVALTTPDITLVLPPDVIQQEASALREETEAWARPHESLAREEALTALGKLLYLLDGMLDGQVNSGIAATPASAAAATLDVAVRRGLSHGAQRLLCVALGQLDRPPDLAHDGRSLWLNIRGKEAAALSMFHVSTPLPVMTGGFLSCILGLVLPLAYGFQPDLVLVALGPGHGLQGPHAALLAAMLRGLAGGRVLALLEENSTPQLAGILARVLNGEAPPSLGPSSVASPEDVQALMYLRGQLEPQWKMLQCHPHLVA

T1 sequence (Q9UQL6 whole entry, canonical isoform): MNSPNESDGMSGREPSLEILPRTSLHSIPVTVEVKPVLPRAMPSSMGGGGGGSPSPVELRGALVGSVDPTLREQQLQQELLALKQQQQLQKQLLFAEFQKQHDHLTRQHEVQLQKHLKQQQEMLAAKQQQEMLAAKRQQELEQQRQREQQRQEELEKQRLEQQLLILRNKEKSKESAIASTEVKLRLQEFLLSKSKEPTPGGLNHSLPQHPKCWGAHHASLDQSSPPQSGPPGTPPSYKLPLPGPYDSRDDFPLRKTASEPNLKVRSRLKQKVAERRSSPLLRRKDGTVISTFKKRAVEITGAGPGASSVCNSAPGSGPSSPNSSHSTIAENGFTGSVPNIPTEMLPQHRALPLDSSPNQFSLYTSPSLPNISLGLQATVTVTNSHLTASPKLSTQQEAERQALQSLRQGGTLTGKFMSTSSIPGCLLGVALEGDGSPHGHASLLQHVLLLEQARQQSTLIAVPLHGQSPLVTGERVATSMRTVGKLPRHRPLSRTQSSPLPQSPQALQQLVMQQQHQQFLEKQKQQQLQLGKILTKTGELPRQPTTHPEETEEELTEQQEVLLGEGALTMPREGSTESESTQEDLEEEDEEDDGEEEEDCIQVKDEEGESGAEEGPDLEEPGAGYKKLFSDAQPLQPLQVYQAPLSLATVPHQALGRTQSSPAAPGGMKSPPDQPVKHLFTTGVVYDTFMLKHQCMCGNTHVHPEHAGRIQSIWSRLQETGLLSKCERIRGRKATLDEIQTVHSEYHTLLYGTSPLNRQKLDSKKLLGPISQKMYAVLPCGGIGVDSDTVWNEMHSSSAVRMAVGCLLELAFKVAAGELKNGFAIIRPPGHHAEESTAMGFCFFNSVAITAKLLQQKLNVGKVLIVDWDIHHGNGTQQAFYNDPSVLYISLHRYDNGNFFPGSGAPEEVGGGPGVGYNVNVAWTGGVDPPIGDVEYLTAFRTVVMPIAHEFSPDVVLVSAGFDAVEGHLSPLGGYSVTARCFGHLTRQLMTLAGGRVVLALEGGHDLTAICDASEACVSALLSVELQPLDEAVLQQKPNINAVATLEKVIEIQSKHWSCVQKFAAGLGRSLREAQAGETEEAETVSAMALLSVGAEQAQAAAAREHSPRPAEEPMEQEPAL

Row | IC50 (Histone deacetylase 5 [1]) | IC50 (Histone deacetylase 3) [nM] | inhibition (Histone deacetylase 4 [2]) [%] | IC50 (Histone deacetylase 1) [nM] | IC50 (Histone deacetylase 4 [3]) | inhibition [5] | inhibition (Histone deacetylase 5 [6]) [%] | IC50 [7] [nM] | IC50 (Histone deacetylase 9 [8]) | IC50 (Histone deacetylase 2) [nM] | inhibition (Histone deacetylase 9 [9]) [%] | IC50 [10] [nM] | SMILES | IC50 [4] [nM]
1 | Not Active | 0.6 | < 20 | 0.4 | Not Active | Dose-dependent effect | < 20 | 135 | Not Active | 0.9 | < 20 | 0.5 | CC(C)[C@@H]1NC(=O)[C@]2(C)CSC(=N2)c2csc(n2)CNC(=O)C[C@@H](/C=C/CCSSC[C@H](NC(=O)OC(C)(C)C)C(=O)OC(C)(C)C)OC1=O | 13
2 | Not Active | 0.3 | < 20 | 0.3 | Not Active | Dose-dependent effect | < 20 | 61 | Not Active | 0.5 | < 20 | 0.2 | CC(C)[C@@H]1NC(=O)[C@]2(C)CSC(=N2)c2csc(n2)CNC(=O)C[C@@H](/C=C/CCSSCC/C=C/[C@@H]2CC(=O)NCc3nc(cs3)C3=N[C@@](C)(CS3)C(=O)N[C@@H](C(C)C)C(=O)O2)OC1=O | 12
